Experimental data taken from ChEMBL document CHEMBL1165905, “Synthesis of methyl-substituted xanthotoxol to clarify prooxidant effect of methyl on radical-induced oxidation of DNA” (Eur J Med Chem, 2010).
Active and inactive are the calls of the source. The calls are words filed in the database; no cut-off is given here.

Tests used:
[1] = Antioxidant activity assessed as protection against Cu(2+)/[…]-induced DNA damage up to 180 mins by TBARS assay; assay type: functional
In short: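 DNA (2.0 mg/mL), CuSO4 (5.0 mM) and GSH (3.0 mM) in phosphate buffer (6.1 mM Na2HPO4, 3.9 mM NaH2PO4). Compound added from DMSO at 0.2 mM final. Incubated at 37 °C, with three tubes removed every 30 min and stopped with EDTA (30.0 mM final). TBARS read in the n-butanol layer at 535 nm. Oxidative percentage = (A_x/A_0) × 100 at 150 min relative to control.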

[2] = Antioxidant activity against beta-carotene and linoleic acid assessed as inhibition of bleaching of beta-carotene at 13.3 uM measured up to 540 mins by autooxidation assay; assay type: functional
In short: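 β-Carotene–linoleic acid emulsion with compound at 13.3 μM. Bleaching of β-carotene by peroxyl radicals from linoleic acid autoxidation was followed as absorbance at 460 nm and plotted against time.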

[3] = tested on: Radical scavenging activity; assay: Antioxidant activity assessed as DPPH radical scavenging activity measured up to 300 mins; assay type: functional
In short: (§1)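 Radical was dissolved in ethanol to about 1.00 absorbance: DPPH read at 517 nm, galvinoxyl at 428 nm. Compound in ethanol was added at 200 μM final and absorbance decay recorded. Percent scavenged = (1 − Abs_detect/Abs_ref) × 100, plotted against incubation time.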

[4] = Antioxidant activity assessed as protection against […]-induced oxidation of DNA at 80 uM up to 675 mins
[5] = Antioxidant activity assessed as galvinoxyl radical scavenging activity measured up to 210 mins; assay type: functional; in short: as §1
[6] = Antioxidant activity assessed as protection against […]-induced oxidation of DNA […]; assay type: functional

IC50 [3]	IC50 [5]	Compound	Activity [1]	Activity [2]	Activity [4]	Activity [6]
81.5 µM	173 µM	Cc1cc(=O)oc2c(O)c3occc3cc12	Active	Active	Active	Active
119 µM	170 µM	Cc1coc2c(O)c3oc(=O)cc(C)c3cc12	Active	Active	Active	Active

Compound	IC50 [3]	IC50 [5]	Activity [1]	Activity [2]	Activity [4]	Activity [6]
O=c1ccc2cc3ccoc3c(O)c2o1 [XANTHOTOXOL]	69.6 µM	188 µM	Active	Active	Active	Active
